Active and inactive are the calls of the source. The calls are words filed in the database; no cut-off is given here.
What was measured:
[1] = Antiinflammatory activity in rat PMNC assessed as inhibition of platelet activating factor-induced beta-glucuronidase release at 10 uM treated 15 mins before PAF challenge; assay type: functional; parameters: scale not given: the % may be the effect or the level left
Summary of the method: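 Rat PMN suspension (2.5 × 10^6 cells/mL) preincubated with sample (stock 0.1 M in DMSO, diluted in RPMI-1640) 15 min at 37 °C, then cytochalasin B 5 min, then PAF; stopped on ice after 10 min. Supernatant incubated with phenolphthalein glucuronic acid in 0.1 M HOAc buffer pH 4.6, 37 °C, 18 h; NaOH added, A550 read; inhibitory ratio versus PAF and control wells; ginkgolide B reference.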

[2] = test system: HCT-8; assay: Cytotoxicity against human HCT8 cells; assay type: functional, cell-based
[3] = test system: Bel-7402; assay: Cytotoxicity against human Bel7402 cells; assay type: functional, cell-based
[4] = test system: BGC-823; assay: Cytotoxicity against human BGC823 cells; assay type: functional, cell-based
[5] = test system: A549; assay: Cytotoxicity against human A549 cells; assay type: functional, cell-based
[6] = test system: A2780; assay: Cytotoxicity against human A2780 cells; assay type: functional, cell-based

SMILES	Activity [1] [%]	Activity [2]	Activity [3]	Activity [4]	Activity [5]	Activity [6]
C=CC[C@@]12C=C(C[C@H](O)C(C)(C)O)C(=O)C=C1OCO2 [ILLIOLIGANONE B]	33.8	inactive	inactive	inactive	inactive	inactive
C=CC[C@@H]1C[C@]2(O)C[C@H](C(C)(C)O)OC2=CC1=O [ILLIFUNONE C]	-9.4	inactive	inactive	inactive	inactive	inactive
C[C@@H]1CC[C@@]2(O)[C@]13C[C@@H](OC(=O)[C@@H]3O)[C@@]1(O)C(=O)OC[C@@]21C [NEOMAJUCIN]	22.4	inactive	inactive	inactive	inactive	inactive
CO[C@]12OC[C@@]3(C)[C@@]4(O)CC[C@@H](COC(=O)c5ccccc5)[C@]4(C[C@@H](O1)[C@@]3(O)CO)[C@H]2O [OLIGANDRIORTHOLACTONE]	15.8	inactive	inactive	inactive	inactive	inactive
C=CC[C@]1(C[C@H](O)C(C)(C)O)C=C2OCOC2=CC1=O [ILLIOLIGANONE C]	20.1	inactive	inactive	inactive	inactive	inactive
C=CCC1=C[C@]2(O)C[C@H](C(C)(C)O)OC2=CC1=O	4.8	inactive	inactive	inactive	inactive	inactive
C=CCC1=C[C@]2(O)C[C@@H](O)C(C)(C)[C@H](C1=O)C2=O [ILLIOLIGANONE A]	-7.7	inactive	inactive	inactive	inactive	inactive
C=CC[C@H]1C[C@]2(O)C[C@H](C(C)(C)O)OC2=CC1=O [ILLIFUNONE D]	18	inactive	inactive	inactive	inactive	inactive

Source: ChEMBL document CHEMBL1152972, “Rearranged prenylated C6-C3 compounds and a highly oxygenated seco-prezizaane-type sesquiterpene from the stem bark of Illicium oligandrum” (2009)
